In ChEMBL document CHEMBL1147039, “Disrupting antibiotic resistance propagation by inhibiting the conjugative DNA relaxase” (Proc Natl Acad Sci U S A, 2007):
The source made the active and inactive calls. The rule behind the calls is not given here.

B1: Type IV secretion-like conjugative transfer relaxase protein TraI (Escherichia coli (strain SMS-3-5 / SECEC)), B1LRJ1 Y16F (protein)
chain: MMSIAQVRSAGSAGNFYTDKDNYYVLGSMGERWAGRGAEQLGLQGSVDKDVFTRLLEGRLPDGADLSRMQDGSNKHRPGYDLTFSAPKSVSMMAMLGGDKRLIDAHNQAVDFAVRQVEALASTRVMTDGQSETVLTGNLVMALFNHDTSRDQEPQLHTHAVVANVTQHNGEWKTLSSDKVGKTGFIENVYANQIAFGRLYREKLKEQVEALGYETEVVGKHGMWEMPGVPVEAFSGRSQTIREAVGEDASLKSRDVAALDTRKSKQHVDPEIKMTEWMQTLKETGFDIRAYRDAAEQRAYTRTQTPGPASQDGPDVQQAVTQAIAGLSERKVQFTYTDVLARTVGILPPEAGVIERARAGIDEAISREQLIPLDREKGLFTSGIHVLDELSVRALSRDIMKQNRVTVHPEKSVPRTAGYSDAVSVLAQDRPSLAIVSGQGGAAGQRERVAELVMMAREQGREVQIIAADRRSQMNLKQDERLSGELITGRRQLLEGMAFTPGSTVIVDQGEKLSLKETLTLLDGAARHNVQVLITDSGQRTGTGSALMAMKDAGVNTYRWQGGEQRPATIISEPDRNVRYARLAGDFAASVKAGEESVAQVSGVREQAILTQAIRSELKTQGVLGHQEVTMTALSPVWLDSRSRYLRDMYRPGMVMEQWNPETRSHDRYVIDRVTAQSHSLTLRDAQGETQVVRISSLDSSWSLFRPEKMPVADGERLRVTGKIPGLRVSGGDRLQVASVSEDAMTVVVPGRAEPASLPVADSPFTALKLENGWVETPGHSVSDSAKVFAAVTQMAMDNATLNGLARSGRDVRLYSSLDETRTAEKLARHPSFTVVSEQIKAHAGETSLETSISLQKAGLHTPAQQAIHLALPVLESKKLAFSMVDLLTEAKSFAAEGTGFTELGGEINAQIKRGDLLYVDVAKGYGTGLLVSRASYEAEKSILRHILEGKEAVTPLMERVPGELMEKLTSGQRAATRMILETSDRFTVVQGYAGVGKTTQFRAVMSAVNMLPESMRPRVVGLGPTHRAVGEMRSAGVDAQTLASFLHDTQLQQRSGETPDFSNTLFLLDESSMVGNTDMARAYALIAAGGGRAVASGDTDQLQAIAPGQPFRLQQTRSAADVAIMKEIVRQTPELREAVYNLINRDVERALSGLERVKPSQVPRLEGAWAPEHSVMEFSHSQEAKLAEAQQKAMLKGEAFPDVPMTLYEAIVRDYTGRTPEAREQTLIVTHLNEDRRVLNSMIHDAREKAGELGKEQVMVPVLNTANIRDGELRRLSTWETHRDALVLVDNVYHRIAGISKDDGLITLEDAEGNTRLISPREAVAEGVTLYTPDTIRVGTGDRMRFTKSDRERGYVANSVWTVTAVSGDSVTLSDGQQTRVIRPGQERAEQHIDLAYAITAHGAQGASETFAIALEGTEGNRKQMAGFESAYVALSRMKQHVQVYTDNRQGWTDAINNAVQKGTAHDVFEPKPDREVMNAERLFSTARELRDVAAGRAVLRQAGLAGGDSPARFIAPGRKYPQPYVALPAFDRNGKSAGIWLNPLTTDDGNGLRGFSGEGRVKGSGDAQFVALQGSRNGESLLADNMQEGVRIARDNPDSGVVVRIAGEGRPWNPGAITGGRVWGDIPDNSVQPGAGNGEPVTAEVLAQRQAEEAIRRETERRADEIVRKMAENKPDLPDGKTEQAVREIAGQERDRAAITEREAALPESVLRESQREREAVREVARENLLQERLQQMERDMVRDLQKEKTLGGD

Legend:
[1] = tested on: Type IV secretion-like conjugative transfer relaxase protein TraI (Escherichia coli (strain SMS-3-5 / SECEC)), B1LRJ1 [Y16F]; assay: (§1) Inhibition of Escherichia coli F plasmid TraI relaxase Y16F mutant assessed as oriT ssDNA cleavage at 200 nM
Escherichia coli [2] = assay: Selectivity ratio, ratio of EC50 for Escherichia coli JS4 to ratio of EC50 for inhibition of conjugate DNA transfer between Escherichia coli JS10 and Escherichia coli JS4; type: functional
Procedure, shortened: (§2)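 Each ratio divides one EC50 by another. The EC50s come from 100-min inhibitor exposures: separate donor and recipient survival assays, and a 1:9 donor:recipient liquid mating assay. Viable or transconjugant cells were counted on selective agar or by oxygen-quenched fluorescence in antibiotic medium.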

Escherichia coli [3] = assay: Selectivity ratio, ratio of EC50 for Escherichia coli JS10 to ratio of EC50 for inhibition of conjugate DNA transfer between Escherichia coli JS10 and Escherichia coli JS4; type: functional; procedure, shortened: as §2
Escherichia coli [4] = assay: Selectivity ratio, ratio of EC50 for Escherichia coli JS4 to EC50 for Escherichia coli JS10; type: functional; procedure, shortened: as §2
Escherichia coli [5] = assay: Cytotoxicity against streptomycin-resistant F plasmid deficient Escherichia coli JS4; type: functional, organism-based
Procedure, shortened: (§3)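 Donor and recipient strains were kept separate and exposed to inhibitor for 100 min. Inhibitor was added at the start and removed before selection. Surviving cells were counted on antibiotic-selective agar plates, or in antibiotic-containing medium by an oxygen-quenched fluorophore gel assay in which fluorescence is proportional to live cells. EC50 was determined from cell counts.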

Escherichia coli [6] = assay: Cytotoxicity against tetracycline-resistant F plasmid positive Escherichia coli JS10; type: functional, organism-based; procedure, shortened: as §3
[7] = molecular target: T1, Type IV secretion-like conjugative transfer relaxase protein TraI (Escherichia coli (strain SMS-3-5 / SECEC), UniProt B1LRJ1, Y16F); assay: Inhibition of Escherichia coli F plasmid TraI relaxase Y16F mutant assessed as oriT ssDNA cleavage by competitive inhibition assay
Procedure, shortened: (§4)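 Truncated F plasmid TraI (residues 1–300, Y16F) was expressed in E. coli at 30°C as an intein–chitin-binding-domain fusion, purified on chitin resin and released by DTT cleavage. Biotinylated oriT ssDNA was either fluorescein end-labelled or hybridised after the reaction to an end-labelled probe. Reactions ran at 37°C, were stopped with SDS/EDTA at 80°C, and were read on streptavidin-coated plates.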

Escherichia coli [8] = assay: Selectivity ratio, ratio of EC50 for inhibition of conjugate DNA transfer between Escherichia coli JS10 and Escherichia coli JS4 to EC50 for Escherichia coli JS10; type: functional; procedure, shortened: as §2
Escherichia coli [9] = assay: Inhibition of conjugate DNA transfer between tetracycline-resistant F plasmid positive Escherichia coli JS10 to streptomycin-resistant F plasmid deficient Escherichia coli JS4; type: functional, organism-based
Procedure, shortened: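 F+ donor and F− recipient E. coli were mixed 1:9 in dilute liquid medium with increasing inhibitor concentrations for 100 min. Inhibitor was removed before transconjugants were selected with antibiotics. Transconjugants were counted as colonies on agar, or by oxygen-biosensor fluorescence in antibiotic medium. EC50 for DNA transfer was derived from the counts.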

[10] = tested on: Type IV secretion-like conjugative transfer relaxase protein TraI (Escherichia coli (strain SMS-3-5 / SECEC)), B1LRJ1 [Y16F]; assay: as §1; remark: listed apart in the source
[11] = molecular target: T1, Type IV secretion-like conjugative transfer relaxase protein TraI; assay: Inhibition of Escherichia coli F plasmid TraI relaxase Y16F mutant assessed as oriT ssDNA cleavage by uncompetitive inhibition assay; procedure, shortened: as §4
[12] = substrate: O=P(O)(O)NP(=O)(O)O; assay: Activity of Escherichia coli F plasmid TraI relaxase Y16F mutant assessed as oriT ssDNA cleavage; procedure, shortened: as §4

Molecule	Activity [1]	Ratio EC50 (Escherichia coli [2])	Ratio EC50 (Escherichia coli [3])	Ratio EC50 (Escherichia coli [4])	EC50 (Escherichia coli [5]) [µM]	EC50 (Escherichia coli [6]) [µM]	Ki [7] [µM]	Ratio EC50 (Escherichia coli [8])	EC50 (Escherichia coli [9]) [µM]	Activity [10]	Ki [11] [µM]	Km [12] [µM]	Vmax [12] [nM/s]
CC1(C)S[C@@H]2[C@H](NC(=O)[C@H](N)c3ccccc3)C(=O)N2[C@H]1C(=O)O	inactive												
O=P(O)(O)CP(=O)(O)O [MEDRONIC ACID]	inactive	20	1.5	1700	870	0.51	0.003	0.68	0.35				
CC(O)(P(=O)(O)O)P(=O)(O)O [ETIDRONIC ACID]	inactive	1100	30	38	370	10	0.003	0.034	0.33	Active			
O=P(O)(O)CN(CP(=O)(O)O)CP(=O)(O)O	inactive												
NCCC(O)(P(=O)(O)O)P(=O)(O)O [PAMIDRONIC ACID]	inactive				> 10000	> 10000			> 10000	inactive			
O=P(O)(O)NP(=O)(O)O [IMIDODIPHOSPHATE]	inactive	20	0.014	1400	620	0.43	0.002		10		0.0027		
NCCCCCC(O)(P(=O)(O)O)P(=O)(O)O	inactive									inactive			
COP(=O)(OC)c1ccccc1P(=O)(OC)OC	inactive	7100	0.0048	1500000		0.068		210	14				
O=P(O)(O)C(Cl)(Cl)P(=O)(O)O [CLODRONIC ACID]	inactive	26000	78	330	3000	9	0.003	0.013	0.11	Active			
O=C(O)CN(CP(=O)(O)O)CP(=O)(O)O	inactive												
O=P(O)(O)CNCP(=O)(O)O [IMINOBIS(METHYLPHOSPHONIC ACID)]	inactive	9000	0.028	330000	5000	0.016		36	0.58				
O=P(O)(O)CCCCP(=O)(O)O	inactive												
B1												0.294	0.51
